Experimental data from article PMC7335720 (Saudi Pharmaceutical Journal : SPJ, 2020).

Experiment: Pharmacokinetic study after single oral dose in rabbits
Assay type: in vivo
Conditions: male, rabbit, plasma, 2.58 mg/kg
Procedure, shortened: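 Twelve healthy fasted male rabbits (≈1.5 kg), 12 h fast, two groups. Single oral dose suspended in CMC: 2.58 mg/kg parent drug, or 6.45 mg/kg conjugate (2.58 mg/kg drug-equivalent). Water after 1 h. Plasma deproteinised with acetonitrile and filtered, then HPLC-UV at 248 nm (acetonitrile:water 50:50, isocratic, 1 mL/min) against a 1–50 μg/mL standard curve. AUC by linear trapezoidal method.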

AUC(0-inf): 190 ± 4 µg·h/mL
Cmax: 37300 ng/mL
half-life: 4.6 ± 0.19 h
k el: 4.17e-05 s⁻¹
SMILES: CC(C(=O)O)c1ccc(-c2ccccc2)c(F)c1 (stereo not shown) [Standard FLB, 2-(3-fluoro-4-phenylphenyl)propionic acid]
